Structures are written as SMILES. In brackets after ≈: the same amount, converted by molar mass.

Broadly, the IC50 is the concentration that inhibits the measured activity by half.

The test concerns Influenza A virus. In words: Antiviral activity against oseltamivir-resistant Influenza A virus (A/Tianjinjinnan/15/2009/H1N1) infected in MDCK cells assessed as inhibition of virus-induced cytopathicity after 40 hrs. It counts as functional, organism-based. The note with it: A/Tianjin-Jinnan/15/2009(H1N1). In a few lines: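 CPE reduction in MDCK cells: cells grown 24 h at 37 °C, 5% CO2, then infected and held 2 h at 37 °C before the inoculum was removed. Threefold serial drug dilutions (8 levels from 20 mg/mL DMSO stocks) were added and incubated 40 h at 37 °C. CPE inhibition was scored against cell and virus controls to give IC50. Ribavirin and oseltamivir were the controls.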
(In general: Cytopathic effects are the visible damage that an infection or toxin causes in cultured cells.)
Take `CCOC(=O)C1=C[C@@H](OC(CC)CC)[C@H](NC(C)=O)[C@@H](N)C1` [OSELTAMIVIR]: the IC50 is above 500 µg/mL. As for `C=C(C(=O)OCc1cn(Cc2ccc(Cl)cc2)nn1)[C@@H]1CC[C@H](C)[C@@H]2CC(=O)C(C)=C2C1`, the figure is above 22.2 µg/mL. `C=C(C(=O)NCc1cn(Cc2cccc(C)c2)nn1)[C@@H]1CC[C@H](C)[C@@H]2CC(=O)C(C)=C2C1`: the half-maximal inhibitory concentration (IC50) was above 22.2 µg/mL. As for `C=C(C(=O)NCc1cn(Cc2ccc(OC)cc2)nn1)[C@@H]1CC[C@H](C)[C@@H]2CC(=O)C(C)=C2C1`, the IC50 was above 22.2 µg/mL. Next, `C=C(C(=O)NCc1cn(Cc2cccc(F)c2)nn1)[C@@H]1CC[C@H](C)[C@@H]2CC(=O)C(C)=C2C1`: above 22.2 µg/mL; `C=C(C(=O)OCc1cn(Cc2ccc(C)cc2)nn1)[C@@H]1CC[C@H](C)[C@@H]2CC(=O)C(C)=C2C1`: above 22.2 µg/mL; `C=C(C(=O)OCc1cn(Cc2ccccc2C)nn1)[C@@H]1CC[C@H](C)[C@@H]2CC(=O)C(C)=C2C1`: above 22.2 µg/mL. As for `C=C(C(=O)NCc1cn(Cc2cccc(OC)c2)nn1)[C@@H]1CC[C@H](C)[C@@H]2CC(=O)C(C)=C2C1`, the IC50 was above 22.2 µg/mL.

Turning to `C=C(C(=O)OCc1cn(Cc2cccc(F)c2)nn1)[C@@H]1CC[C@H](C)[C@@H]2CC(=O)C(C)=C2C1`, the IC50 is above 22.2 µg/mL.

For the compound `C=C(C(=O)NCc1cn(C2C=CCCC2)nn1)[C@@H]1CC[C@H](C)[C@@H]2CC(=O)C(C)=C2C1` (some centres not stated), the IC50 was 19.7 µg/mL (≈ 48.3 µM).

With `C=C(C(=O)OCc1cn(C2CCCCC2)nn1)[C@@H]1CC[C@H](C)[C@@H]2CC(=O)C(C)=C2C1`, the IC50 was 59.2 µg/mL (≈ 144 µM). As for `C=C(C(=O)OCc1cn(Cc2ccc(Cl)c(Cl)c2)nn1)[C@@H]1CC[C@H](C)[C@@H]2CC(=O)C(C)=C2C1`, the figure is above 7.41 µg/mL; as for `C=C(C(=O)NCc1cn(Cc2ccccc2C)nn1)[C@@H]1CC[C@H](C)[C@@H]2CC(=O)C(C)=C2C1`, above 22.2 µg/mL; as for `NC(=O)c1ncn([C@@H]2O[C@H](CO)[C@@H](O)[C@H]2O)n1` [RIBAVIRIN], 6.5 µg/mL (≈ 26.6 µM). As for `C=C(C(=O)NCc1cn(Cc2ccc(Cl)cc2)nn1)[C@@H]1CC[C@H](C)[C@@H]2CC(=O)C(C)=C2C1`, the figure is above 2.47 µg/mL; as for `C=C(C(=O)OCc1cn(Cc2ccccc2Cl)nn1)[C@@H]1CC[C@H](C)[C@@H]2CC(=O)C(C)=C2C1`, 59.2 µg/mL (≈ 130 µM). Next, `C=C(C(=O)NCc1cn(Cc2ccccc2F)nn1)[C@@H]1CC[C@H](C)[C@@H]2CC(=O)C(C)=C2C1`: above 66.7 µg/mL.

Consider `C=C(C(=O)OCc1cn(Cc2ccc(F)cc2)nn1)[C@@H]1CC[C@H](C)[C@@H]2CC(=O)C(C)=C2C1`, for which the IC50 was above 22.2 µg/mL.

For the compound `C=C(C(=O)NCc1cn(Cc2ccccc2Cl)nn1)[C@@H]1CC[C@H](C)[C@@H]2CC(=O)C(C)=C2C1`, the IC50 is above 7.41 µg/mL. As for `C=C(C(=O)OCc1cn(Cc2cccc(OC)c2)nn1)[C@@H]1CC[C@H](C)[C@@H]2CC(=O)C(C)=C2C1`, the figure is above 22.2 µg/mL. Next, `C=C(C(=O)OCc1cn(Cc2cccc(Cl)c2)nn1)[C@@H]1CC[C@H](C)[C@@H]2CC(=O)C(C)=C2C1`: above 66.7 µg/mL; `C=C(C(=O)NCc1cn(Cc2ccc(C)cc2)nn1)[C@@H]1CC[C@H](C)[C@@H]2CC(=O)C(C)=C2C1`: above 22.2 µg/mL; `C=C(C(=O)NCc1cn(Cc2ccc(Cl)c(Cl)c2)nn1)[C@@H]1CC[C@H](C)[C@@H]2CC(=O)C(C)=C2C1`: 22.2 µg/mL (≈ 45.6 µM).

Take `C=C(C(=O)OCc1cn(Cc2ccc(OC)cc2)nn1)[C@@H]1CC[C@H](C)[C@@H]2CC(=O)C(C)=C2C1`: the IC50 is 22.2 µg/mL (≈ 49.4 µM). Next, `C=C(C(=O)NCc1cn(Cc2cccc(Cl)c2)nn1)[C@@H]1CC[C@H](C)[C@@H]2CC(=O)C(C)=C2C1`: above 7.41 µg/mL.

With `C=C(C(=O)OCc1cn(Cc2ccccc2)nn1)[C@@H]1CC[C@H](C)[C@@H]2CC(=O)C(C)=C2C1`, the IC50 was above 7.41 µg/mL. Next, `C=C(C(=O)OCc1cn(Cc2cccc(C)c2)nn1)[C@@H]1CC[C@H](C)[C@@H]2CC(=O)C(C)=C2C1`: 19.7 µg/mL (≈ 45.5 µM). As for `C=C(C(=O)NCc1cn(Cc2ccccc2)nn1)[C@@H]1CC[C@H](C)[C@@H]2CC(=O)C(C)=C2C1`, the figure is above 22.2 µg/mL. For the compound `C=C(C(=O)OCc1cn(Cc2ccccc2F)nn1)[C@@H]1CC[C@H](C)[C@@H]2CC(=O)C(C)=C2C1`, the IC50 was above 22.2 µg/mL.

Regarding `C=C(C(=O)OCc1cn(C2C=CCCC2)nn1)[C@@H]1CC[C@H](C)[C@@H]2CC(=O)C(C)=C2C1` (some centres not stated), the IC50 was above 7.41 µg/mL. Regarding `C=C(C(=O)NCc1cn(C2CCCCC2)nn1)[C@@H]1CC[C@H](C)[C@@H]2CC(=O)C(C)=C2C1`, the IC50 stood at 22.2 µg/mL (≈ 54.1 µM). Next, `C=C(C(=O)NCc1cn(Cc2ccc(F)cc2)nn1)[C@@H]1CC[C@H](C)[C@@H]2CC(=O)C(C)=C2C1`: above 66.7 µg/mL.

The record behind these values is ChEMBL document CHEMBL3124823, “1,2,3-Triazole-containing derivatives of rupestonic acid: click-chemical synthesis and antiviral activities against influenza viruses” (Eur J Med Chem, 2014).
